A selection: hits, their analogues and other compounds. The true share with any hit is near 3.8%.
NPY-Y2 PAM-ag: potentiators or agonists of human neuropeptide Y receptor Y2. P49146. cells expressing NPY-Y2, potentiator/agonist read-out. activation, % at 3.6 µM. hit rate 0.45% among 220,000; in the data active = activation above about 27%;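 note: cells stimulated with NPY near EC25 plus isoproterenol at EC100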
Target sequence (P49146 whole entry, looked up): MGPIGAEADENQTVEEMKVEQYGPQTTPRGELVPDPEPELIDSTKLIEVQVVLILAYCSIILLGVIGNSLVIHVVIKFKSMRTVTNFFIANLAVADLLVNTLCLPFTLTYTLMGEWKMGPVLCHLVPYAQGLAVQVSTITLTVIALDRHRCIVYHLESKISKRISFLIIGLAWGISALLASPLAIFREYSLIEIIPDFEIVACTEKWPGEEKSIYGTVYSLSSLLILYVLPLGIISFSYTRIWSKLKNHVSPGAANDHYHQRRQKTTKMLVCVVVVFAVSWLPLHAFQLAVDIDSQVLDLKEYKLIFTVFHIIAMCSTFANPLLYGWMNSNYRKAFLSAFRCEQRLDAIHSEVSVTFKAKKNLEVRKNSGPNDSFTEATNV
NPY-Y1 PAM-ag: human NPY-Y1 potentiation or agonism, primary screen. P25929. NPY-Y1 expressing cells, potentiator/agonist activation. activation, % at 3.6 µM. hit rate 0.37% among 220,000. AID 1304; in the data active = activation above about 33%, passing the limit was not always enough;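 note: cells stimulated with NPY at EC10 then isoproterenol at EC100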
NPY-Y1 antag: NPY-Y1 (human) receptor antagonism. hit rate 1% among 200,000. inhibition, % at 3.6 µM. P25929. HEK293-CNG Y1 cells, membrane potential fluorescence; NPY at EC95, then isoproterenol. AID 1040;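 active = inhibition above the campaign mean inhibition of all tested compounds plus 3 SD, cut at about 20% in these data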
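Benchmarks – high control isoproterenol alone, low control NPY with isoproterenol · Material – HEK293 Y1/CNG channel cell line · Times – dye 3 h, compound 60 min room temperature, stimulation 45 min · Probe or stimulus – NPY (25 nM), isoproterenol (1 µM), Ro 20-1724 (25 µM) · Evaluation – % inhibition of NPY effect · Signal – fluorescence, membrane potential probe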
NPY-Y2 antag: antagonists of human neuropeptide Y receptor Y2 | inhibition, % at 2.7 µM | NPY-Y2 expressing cells, antagonist mode | hit rate 0.99% among 140,000 | P49146; in the data active = inhibition above about 17%
RAM inhibit: blocks the yeast RAM network; S. cerevisiae dse1pr::URA3 reporter, 5-FOA growth OD615, 2 d; analog-sensitive cbk1-as2 kinase mutant strain; inhibition, % at 50 µM; hit rate 1.8% among 190,000; AID 868;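 active = inhibition above a set limit, 3 SD over mean compound inhibition, cut at about 8.4% in these data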;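 note: inhibition rescues growth on 5-FOA so higher OD means more RAM inhibition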
Insulin prom inh: TRM-6 insulin promoter activity inhibition. TRM-6 cells, insulin promoter-eGFP reporter, imaging; reporter expression induced with tamoxifen. inhibition, % at 2 µM. hit rate 0.9% among 130,000. AID 1273;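 active = inhibition above the mean plus 3 SD, with well images judged a real hit on visual review, cut at about 60% in these data, passing the limit was not always enough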
NPY1 antag ctr: counter-screen for NPY-Y2 antagonists: human NPY-Y1 antagonism | AID 1256 | cell-based NPY-Y1 antagonism counterscreen | inhibition, % at 3.6 µM | hit rate 19% among 710 | shares compounds with NPY-Y2 antag; in the data active = inhibition above about 20%;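 note: cells challenged with NPY then isoproterenol with cAMP sensed through a CNG channel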
NPY-Y2 ant conf: human NPY-Y2 antagonism, confirmation; shares compounds with NPY-Y2 antag; HEK293 NPY-Y2 CNG channel, membrane potential fluorescence; inhibition, % at 2.8 µM; hit rate 32% among 710; AID 1257;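 active = mean inhibition of triplicate wells above the hit cutoff set in the primary screen, cut at about 17% in these data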
A number is an active result; . = inactive; / = no result shown.

SMILES	NPY-Y2 PAM-ag	NPY-Y1 PAM-ag	NPY-Y1 antag	NPY-Y2 antag	RAM inhibit	Insulin prom inh	NPY1 antag ctr	NPY-Y2 ant conf
CCCN1C2CCCC1CC(NC(=S)Nc1cc(C)ccc1C)C2 (stereo not given)	.	.	.	.	.	.	/	/
CCCCNC(=O)c1onc(CSc2ccc(F)c(F)c2)c1C(=O)O	.	.	.	22.9	.	/	.	.
CC(=O)N1C(C(=O)O)CSC1c1cccc(C)c1 (stereo not given)	.	.	.	.	.	.	/	/
O=C(NC1CCCC1)C(c1ccsc1)N(CCc1ccccc1)C(=O)Cc1cccs1 (stereo not given)	.	.	.	34.2	.	.	20.9	.
Cc1ccc(OCCCCN(C)Cc2ccccc2)c(Br)c1	.	.	.	17.8	.	.	.	18.4
CN(C)CCCN(C(=O)/C=C/c1cccs1)c1nc2ccc(F)cc2s1	.	.	.	/	.	.	/	/
CC1CCc2c(sc3nc(CSc4nnnn4C)[nH]c(=O)c23)C1 (stereo not given)	.	.	/	/	/	/	/	/
Cc1nc2ccc(F)cc2cc1C(=O)Nc1ccc(Cl)c(Cl)c1	.	.	.	23.1	.	.	.	31.4
CCNc1cc(Cl)nc(SC)n1	.	.	.	24.5	.	.	.	.
O=C(Nc1ccccc1)OCc1cc(-c2ccccc2Cl)on1	.	.	.	21.8	.	/	.	17.9
Clc1ccccc1-c1nc2ccccc2c2nc3ccccc3n12	.	.	.	18.3	.	.	.	.
CCOc1nc(SCCOc2ccc(Cl)cc2Cl)nc(N(C)C)n1	.	.	.	19.8	.	.	.	44.0
CC1(C)CC2CC(C)(CN2C(=O)COc2cccc3ccccc23)C1 (stereo not given)	.	.	.	17.3	.	.	.	.
Cn1c(-c2cccs2)nc2ccccc21	.	.	.	/	.	/	/	/
OCCN1CCN(c2ncnc3c2c(-c2ccccc2)cn3-c2ccc(F)cc2)CC1	.	.	.	/	.	.	/	/
COc1ccc(-n2c(COc3cccc4ccccc34)nnc2SCC#N)cc1	.	.	.	18.4	.	.	.	.
O=C(C1=C(O)C(=O)N(Cc2cccnc2)C1c1ccccn1)c1cccs1 (stereo not given)	.	.	.	/	.	/	/	/
COc1ccc(NCc2nnc(SCC#N)n2-c2ccccc2OC)cc1	.	.	.	.	.	/	/	/
COc1ccc(/C(C)=N/NC(=O)c2ccccc2N)cc1	.	.	.	/	.	/	/	/
Cc1ccc(/C=C/C(=O)N2CCN(c3cccc(C(F)(F)F)c3)CC2)cc1	.	.	.	21.1	.	/	20.7	.
COCCCn1c(=N)c(C(=O)NCc2ccc3c(c2)OCO3)cc2c(=O)n3ccccc3nc21	.	.	.	20.0	.	/	.	.
O=C(/C=C/c1cccc(Cl)c1)c1nc2ccccc2[nH]1	.	.	.	17.7	.	/	.	33.6
CCN(CC(=O)N1CCN(c2ccccc2)CC1)S(=O)(=O)c1ccc(C)cc1	.	.	.	.	.	.	/	/
CCOc1ccc2nc(NC(=O)CS(=O)(=O)c3ccc(C)cc3)sc2c1	.	.	.	24.6	.	.	.	18.0
COc1cccc(C2C(C(N)=O)=C(C)Nc3nc(-c4ccccc4Cl)nn32)c1 (stereo not given)	.	.	.	20.1	.	/	.	.
SMILES	NPY-Y2 PAM-ag	NPY-Y1 PAM-ag	NPY-Y1 antag	NPY-Y2 antag	RAM inhibit	Insulin prom inh	NPY1 antag ctr	NPY-Y2 ant conf
COC(=O)c1cc(=O)n2c(sc3ccccc32)c1C#N	.	.	/	/	/	/	/	/
COc1ccc(S(=O)(=O)N2CCC(CN3C(=O)c4cccc5cccc(c45)C3=O)CC2)cc1	.	.	.	23.2	.	.	.	.
Cc1cc(C)c(S(=O)(=O)Nc2cccc(S(=O)(=O)NC3=NCCC3)c2)c(C)c1	.	.	.	/	.	.	/	/
CCOc1ccc(-n2c(SCc3nc(-c4cccs4)no3)nnc2-c2ccncc2)cc1	.	.	.	17.9	.	.	.	.
COc1ccc(CNC(=O)CSc2nc3cccnc3s2)cc1	.	.	/	/	/	/	/	/
COCCOC(=O)c1[nH]c2c(c1C)C(=O)CC(c1ccco1)C2 (stereo not given)	.	.	.	31.7	.	/	.	.
O=C(Nc1cccn(Cc2c(Cl)cccc2Cl)c1=O)c1c(Cl)cccc1Cl	.	.	.	20.2	.	.	.	.
CCCC(c1nnnn1C1CCCC1)N1CCN(c2ccccc2F)CC1 (stereo not given)	.	.	.	18.4	.	.	.	.
COc1ccc(CNc2nc(NCc3ccc(OC)cc3)n(C(C)=O)n2)cc1	.	.	.	.	.	.	/	/
COC(=O)c1c(C)oc2ccc(N(C(=O)c3ccncc3)S(=O)(=O)c3ccc4ccccc4c3)cc12	.	.	.	22.9	.	/	.	31.2
CCn1nc(C(=O)Nc2cccc3ccccc23)c(Cl)c1Cl	.	.	.	18.1	.	/	.	.
N#CC12CCCCC1CC1CCCCC1(C#N)N2Cc1cccnc1 (stereo not given)	.	.	.	.	.	/	/	/
CC1(C)Cc2ccccc2-c2nnc(SCc3ccccc3)n21	.	.	.	17.5	.	.	.	.
Cc1cccc(N2C(=O)C3C4CC(=O)C(c5ccccc54)C3C2=O)c1C (stereo not given)	.	.	.	/	.	.	/	/
Cc1cc2nc(/C=C/c3nc4cc(C)c(C)cc4[nH]3)[nH]c2cc1C	.	.	/	/	/	/	/	/
Cc1nc(-c2cccc(NS(C)(=O)=O)c2)cs1	.	.	.	.	.	/	/	/
CC(Sc1nnc(-c2ccco2)o1)C(=O)NCCC1=CCCCC1 (stereo not given)	.	.	.	/	.	.	/	/
CCC(=O)N1CCN(c2ccc(Cl)cc2NC(=O)Cc2ccccc2)CC1	.	.	.	20.8	.	.	.	.
CSc1nc(-c2ccco2)nn1S(=O)(=O)c1ccc(C)cc1	.	.	.	.	.	/	/	/
CCOc1ccc(-c2nnc(Nc3ccc(OC)c(C(=O)N4CCCCC4)c3)c3ccccc23)cc1	.	.	.	.	.	/	/	/
Nn1c(=O)[nH]c2c([nH]c3ccccc32)c1=O	.	.	.	/	.	.	/	/
Cc1ccc(N(C)S(=O)(=O)c2cccc(C(=O)Nc3nc4ccccc4[nH]3)c2)cc1	.	.	.	23.0	.	.	42.4	20.1
NC(=O)C[n+]1cccc(/C=N/O)c1	.	.	.	/	.	/	/	/
Cc1onc(-c2ccccc2Cl)c1C(=O)Nc1sc2c(c1C#N)CCC2	.	.	.	25.8	.	/	.	17.9

High-throughput results (PubChem BioAssay)
